The values that follow come from ChEMBL document CHEMBL1156921, “Synthesis and anti-leishmanial activity of heterocyclic betulin derivatives” (Bioorg Med Chem, 2010).

pIC50: −log10 of the molar value.

Series [1] deals with Leishmania donovani. Nature of the series: Antiparasitic activity against Leishmania donovani MHOM/SD/1962/1S-Cl2d axenic amastigotes at 50 uM by alamar blue assay. Type of series: functional.
Series [2] has as its system Leishmania donovani. Nature of the series: Antiparasitic activity against Leishmania donovani MHOM/SD/1962/1S-Cl2d amastigotes in human THP1 cells at 25 uM after 48 hrs by microplate reader. The series is classed as functional. As to conditions: THP-1, 48 h.
Series [3] is described as follows: Cytotoxicity against human THP1 cells at 25 uM after 48 hrs by alamar blue assay. The series is classed as cell-based. Particulars: THP-1 cells, read-out: INH. In outline: (§1)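 THP-1 cells in complete RPMI-1640, 10% FCS, added to compounds in medium with DMSO, triplicate, 48 h at 37 °C, 5% CO2; alamarBlue added, 3 h further incubation, fluorescence ex 544/em 590 nm; % growth inhibition.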

The nature of series [4]: Cytotoxicity against human THP1 cells at 12.5 uM after 48 hrs by alamar blue assay. As to conditions: THP-1 cells, read-out: INH. Type of series: cell-based. Summed up:
as §1
Background: Alamar Blue is a resazurin reagent that responds to reducing activity.

Series [5] is described as follows: Cytotoxicity against human THP1 cells at 50 uM after 48 hrs by alamar blue assay. Type of series: cell-based. Particulars: THP-1 cells, read-out: INH. Summed up: as §1
The subject of series [6] is Leishmania donovani. In words: Antiparasitic activity against Leishmania donovani MHOM/SD/1962/1S-Cl2d amastigotes in human THP1 cells at 12.5 uM after 48 hrs by microplate reader. The series is classed as functional. As to conditions: THP-1, 48 h.
The test system of series [7] is Leishmania donovani. Nature of the series: Antiparasitic activity against Leishmania donovani MHOM/SD/1962/1S-Cl2d amastigotes in human THP1 cells at 50 uM after 48 hrs by microplate reader. Particulars: THP-1, 48 h. Type of series: functional.
Series [8] relates to Leishmania donovani. Nature of the series: Antiparasitic activity against Leishmania donovani MHOM/SD/1962/1S-Cl2d axenic amastigotes at 15 uM by alamar blue assay. Type of series: functional.
For series [9], the system named is Leishmania donovani. Nature of the series: Antiparasitic activity against Leishmania donovani MHOM/SD/1962/1S-Cl2d axenic amastigotes at 1 uM by alamar blue assay. The series is classed as functional.
Series [10] deals with Leishmania amazonensis. In words: Antiparasitic activity against Leishmania amazonensis assessed as survival index at 136 uM. Type of series: functional.
Series [11] is described as follows: Toxicity against peritoneal macrophages assessed as survival induces at 68 uM. The series is classed as cell-based, Peritoneal macrophage cell. Particulars: read-out: Survival.
Series [12] is described as follows: Toxicity against peritoneal macrophages assessed as survival induces at 136 uM. The series is classed as cell-based, Peritoneal macrophage cell. As to conditions: read-out: Survival.
Series [13] relates to Leishmania amazonensis. In words: Antiparasitic activity against Leishmania amazonensis assessed as survival index at 68 uM. The series is classed as functional.
Series [14] deals with Leishmania donovani. In words: Antileishmanial activity against Leishmania donovani infected golden hamster assessed as reduction of parasite burden at 10 mg/kg after 6 weeks. Set-up: scale not given: the % may be the effect or the level left. Type of series: functional.
Series [15] concerns Leishmania donovani. In words: Antileishmanial activity against Leishmania donovani promastigotes. Type of series: functional, organism-based.
Series [16] has as its system Leishmania donovani. Nature of the series: Antileishmanial activity against Leishmania donovani amastigotes. The series is classed as functional, organism-based.

`CC(C)[C@@]12CC[C@]3(COC(=O)c4ccccc4)CC[C@]4(C)C(=C31)[C@H](C[C@@H]1[C@@]3(C)CC[C@H](OC(=O)c5ccccc5)C(C)(C)[C@@H]3CC[C@]14C)n1c(=O)n(-c3ccccc3)c(=O)n12`: the inhibition at 50 µM in [1] stood at 0%.
The molecule `CC(=O)OC[C@]12CC[C@]3(C(C)C)C1=C1[C@H](C[C@@H]4[C@@]5(C)CC[C@H](OC(C)=O)C(C)(C)[C@@H]5CC[C@@]4(C)[C@]1(C)CC2)n1c(=O)n(-c2cccc([N+](=O)[O-])c2)c(=O)n13` gave an inhibition at 50 µM in series [1] of 30%.
In the case of `CC(C)[C@@]12CC[C@]3(CO)CC[C@]4(C)C(=C31)[C@H](C[C@@H]1[C@@]3(C)CC[C@H](O)C(C)(C)[C@@H]3CC[C@]14C)n1c(=O)n(C)c(=O)n12`, the inhibition at 50 µM in series [1] came to 50%.
Molecule `CC(=O)OC[C@]12CC[C@]3(C(C)C)C1=C1[C@H](C[C@@H]4[C@@]5(C)CC[C@H](OC(C)=O)C(C)(C)[C@@H]5CC[C@@]4(C)[C@]1(C)CC2)n1c(=O)[nH]c(=O)n13` displayed an inhibition at 25 µM in [2] of 55%. Besides, in series [3], the cytotoxicity at 48 h, 25 µM stood at 2.4%. Also, in series [4], the cytotoxicity at 48 h, 12.5 µM turned out to be 0%. For the same molecule, in [5], the cytotoxicity at 48 h, 50 µM worked out at 97%. Further, the inhibition at 12.5 µM in [6] was 4.8%. This molecule also came in with an inhibition at 50 µM in series [1] of 88%.
For `CC(=O)OC[C@]12CC[C@]3(C(C)C)C1=C1[C@H](C[C@@H]4[C@@]5(C)CC[C@H](OC(C)=O)C(C)(C)[C@@H]5CC[C@@]4(C)[C@]1(C)CC2)n1c(=O)n(-c2ccc4c(c2)CCC4)c(=O)n13`, in series [1], the inhibition at 50 µM worked out at 23%.
For the molecule `CC(=O)OC[C@]12CC[C@]3(C(C)C)C1=C1[C@H](C[C@@H]4[C@@]5(C)CC[C@H](OC(C)=O)C(C)(C)[C@@H]5CC[C@@]4(C)[C@]1(C)CC2)n1c(=O)n(C)c(=O)n13`, in series [3], the cytotoxicity at 48 h, 25 µM worked out at 78%. For the same molecule, the cytotoxicity at 48 h, 12.5 µM in series [4] was determined as 39%. In addition, the cytotoxicity at 48 h, 50 µM in series [5] came out at 94%. For the same molecule, in series [6], the inhibition at 12.5 µM worked out at 60%. In series [1], this molecule registered an inhibition at 50 µM of 98%.
Molecule `CC(C)[C@@]12CC[C@]3(COC(=O)C4CCCCC4)CC[C@]4(C)C(=C31)[C@H](C[C@@H]1[C@@]3(C)CC[C@H](OC(=O)C5CCCCC5)C(C)(C)[C@@H]3CC[C@]14C)n1c(=O)n(C(C)(C)C)c(=O)n12` showed an inhibition at 50 µM in series [1] of 4.8%.
In [1], `CC(=O)OC[C@]12CC[C@]3(C(C)C)C1=C1[C@H](C[C@@H]4[C@@]5(C)CC[C@H](OC(C)=O)C(C)(C)[C@@H]5CC[C@@]4(C)[C@]1(C)CC2)n1c(=O)n(Cc2ccccc2)c(=O)n13` registered an inhibition at 50 µM of 25%.
As for `COc1cccc(-n2c(=O)n3n(c2=O)[C@]2(C(C)C)CC[C@]4(COC(C)=O)CC[C@]5(C)C(=C42)[C@@H]3C[C@@H]2[C@@]3(C)CC[C@H](OC(C)=O)C(C)(C)[C@@H]3CC[C@]25C)c1`, the inhibition at 50 µM in [1] was determined as 44%.
In series [1], `CC(=O)OC[C@]12CC[C@]3(C(C)C)C1=C1[C@H](C[C@@H]4[C@@]5(C)CC[C@H](OC(C)=O)C(C)(C)[C@@H]5CC[C@@]4(C)[C@]1(C)CC2)n1c(=O)n(-c2ccc(F)cc2)c(=O)n13` registered an inhibition at 50 µM of 48%.
Turning to `CC(=O)OC[C@]12CC[C@]3(C(C)C)C1=C1[C@H](C[C@@H]4[C@@]5(C)CC[C@H](OC(C)=O)C(C)(C)[C@@H]5CC[C@@]4(C)[C@]1(C)CC2)n1c(=O)n(-c2ccc(Cl)cc2)c(=O)n13`, in series [1], 50 µM produced 30% inhibition.
`CC(=O)OC[C@]12CC[C@]3(C(C)C)C1=C1[C@H](C[C@@H]4[C@@]5(C)CC[C@H](OC(C)=O)C(C)(C)[C@@H]5CC[C@@]4(C)[C@]1(C)CC2)n1c(=O)n(-c2ccc(C(C)=O)cc2)c(=O)n13` returned an inhibition at 50 µM in series [1] of 45%.
In turn, `CC(=O)OC[C@]12CC[C@]3(C(C)C)C1=C1[C@H](C[C@@H]4[C@@]5(C)CC[C@H](OC(C)=O)C(C)(C)[C@@H]5CC[C@@]4(C)[C@]1(C)CC2)n1c(=O)n(-c2cccc4ccccc24)c(=O)n13` came in with an inhibition at 50 µM in series [1] of 58%.
Molecule `CC(=O)OC[C@]12CC[C@]3(C(C)C)C1=C1[C@H](C[C@@H]4[C@@]5(C)CC[C@H](OC(C)=O)C(C)(C)[C@@H]5CC[C@@]4(C)[C@]1(C)CC2)n1c(=O)n(-c2ccccc2)c(=O)n13` gave an inhibition at 50 µM in [1] of 36%.
Regarding `CC(C)[C@@]12CC[C@]3(CO)CC[C@]4(C)C(=C31)[C@H](C[C@@H]1[C@@]3(C)CC[C@H](O)C(C)(C)[C@@H]3CC[C@]14C)n1c(=O)n(-c3ccccc3)c(=O)n12`, at 50 µM the inhibition in series [1] was 48%.
In turn, `CCCCn1c(=O)n2n(c1=O)[C@]1(C(C)C)CC[C@]3(COC(C)=O)CC[C@]4(C)C(=C31)[C@@H]2C[C@@H]1[C@@]2(C)CC[C@H](OC(C)=O)C(C)(C)[C@@H]2CC[C@]14C` had an inhibition at 50 µM in series [1] of 49%.
On to `CCn1c(=O)n2n(c1=O)[C@]1(C(C)C)CC[C@]3(COC(C)=O)CC[C@]4(C)C(=C31)[C@@H]2C[C@@H]1[C@@]2(C)CC[C@H](OC(C)=O)C(C)(C)[C@@H]2CC[C@]14C`, for which the inhibition at 25 µM in series [2] worked out at 53%. Moreover, the cytotoxicity at 48 h, 25 µM in [3] was determined as 13%. The cytotoxicity at 48 h, 12.5 µM in series [4] amounted to 8.5%. Moreover, the cytotoxicity at 48 h, 50 µM in [5] is 48%. Further, the inhibition at 12.5 µM in series [6] was found to be 0%. Also, in [1], at 50 µM the inhibition was 88%.
In turn, `CCC(=O)OC[C@]12CC[C@]3(C(C)C)C1=C1[C@H](C[C@@H]4[C@@]5(C)CC[C@H](OC(=O)CC)C(C)(C)[C@@H]5CC[C@@]4(C)[C@]1(C)CC2)n1c(=O)n(C)c(=O)n13` registered an inhibition at 25 µM in [2] of 55%. In [3], the cytotoxicity at 48 h, 25 µM came to 15%. The values for the inhibition at 50 µM in series [7] and in series [1] were 83% and 93%, respectively. The cytotoxicity at 48 h, 12.5 µM in [4] came out at 5%. Besides, in series [5], the cytotoxicity at 48 h, 50 µM was 16%. The inhibition at 12.5 µM in [6] is 18%.
With `CCCC(=O)OC[C@]12CC[C@]3(C(C)C)C1=C1[C@H](C[C@@H]4[C@@]5(C)CC[C@H](OC(=O)CCC)C(C)(C)[C@@H]5CC[C@@]4(C)[C@]1(C)CC2)n1c(=O)n(C)c(=O)n13`, in series [8], 15 µM produced 26% inhibition.
In series [1], `CC(C)[C@@]12CC[C@]3(COC(=O)C4CCCCC4)CC[C@]4(C)C(=C31)[C@H](C[C@@H]1[C@@]3(C)CC[C@H](OC(=O)C5CCCCC5)C(C)(C)[C@@H]3CC[C@]14C)n1c(=O)n(C)c(=O)n12` came in with an inhibition at 50 µM of 5.5%.
For `CC(C)[C@@]12CC[C@]3(COC(=O)c4ccccc4)CC[C@]4(C)C(=C31)[C@H](C[C@@H]1[C@@]3(C)CC[C@H](OC(=O)c5ccccc5)C(C)(C)[C@@H]3CC[C@]14C)n1c(=O)n(C)c(=O)n12`, the inhibition at 50 µM in series [1] was determined as 0%.
In turn, `CC(C)C(=O)OC[C@]12CC[C@]3(C(C)C)C1=C1[C@H](C[C@@H]4[C@@]5(C)CC[C@H](OC(=O)C(C)C)C(C)(C)[C@@H]5CC[C@@]4(C)[C@]1(C)CC2)n1c(=O)n(C)c(=O)n13` yielded an inhibition at 15 µM in series [8] of 19%.
Consider `C[C@@H]1[C@H](O)[C@@H](C)/C=C/C=C/C=C/C=C/C=C/C=C/C=C/[C@H](O[C@@H]2O[C@H](C)[C@@H](O)[C@H](N)[C@@H]2O)C[C@@H]2O[C@](O)(C[C@@H](O)C[C@@H](O)[C@H](O)CC[C@@H](O)C[C@@H](O)CC(=O)O[C@H]1C)C[C@H](O)[C@H]2C(=O)O` [AMPHOTERICIN B], for which, in series [9], the inhibition at 1 µM was more than 90%.
As to `C=C(C)[C@@H]1CC[C@]2(C=O)CC[C@]3(C)[C@H](CC[C@@H]4[C@@]5(C)CC[C@H](O)C(C)(C)[C@@H]5CC[C@]43C)[C@@H]12` [BETULINALDEHYDE], the survival at 136 µM in series [10] came out at 12%. In addition, the viability at 68 µM in series [11] stood at 80%. The viability at 136 µM in series [12] is 70%. The survival at 68 µM in [13] worked out at 42%.
On to `C=C(C)[C@@H]1CC[C@]2(C(=O)O)CC[C@]3(C)[C@H](CC[C@@H]4[C@@]5(C)CC[C@H](O)C(C)(C)[C@@H]5CC[C@]43C)[C@@H]12` [BETULINIC ACID], for which the Activity in [14] is given as 92%. Moreover, the pIC50 is 5.59 in series [15] and 5.39 in [16].

The term inhibition denotes how much of the control response was suppressed. Usually pIC50 stands for the negative decadic logarithm of the IC50, by convention in mol/L.
